From ChEMBL document CHEMBL1122522, “Conformationally restricted retinoids” (1984)
Calls of active or inactive are those of the source. The rule behind the calls is not given here.

Key:
Cricetinae gen. sp. [1] = assay: Activity of compound the was expressed as ratio of active hamster tracheal organ cultures(TOC) to the total cultures at 10e-12 M concentration; 6/15; assay type: functional, Cricetulus griseus, Trachea
How it was run: (§1)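 Tracheal organ cultures came from vitamin A-deficient hamsters. Each culture was scored for reversal of keratinization and reported as active cultures out of total cultures at each retinoid concentration tested (10⁻⁸ to 10⁻¹² M). The protocol followed earlier published methods.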

Cricetinae gen. sp. [2] = assay: Activity of compound the was expressed as ratio of active hamster tracheal organ cultures(TOC) to the total cultures at 10e-10 M concentration; 15/15; assay type: functional, Cricetulus griseus, Trachea; how it was run: as §1
Cricetinae gen. sp. [3] = assay: Activity of compound the was expressed as ratio of active hamster tracheal organ cultures(TOC) to the total cultures at 10e-11 M concentration; 15/15; assay type: functional, Cricetulus griseus, Trachea; how it was run: as §1
Cricetinae gen. sp. [4] = assay: Molarity required to effect reversal of keratinization in 50% of cultures.; assay type: functional, Cricetulus griseus
Mus musculus [5] = organism: Mus musculus; assay: Tested for relative activity in a 20-week anti-papilloma experiment in female CD-1 mice at dose 0.17 nmol; assay type: functional
How it was run: (§2)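 Female Charles River CD-1 mice, 8 weeks old, in random groups of 25–30, were shaved 2 days before initiation with 200 nmol DMBA in acetone on the back. From 2 weeks on, 8.5 nmol TPA was applied twice weekly for 20 weeks. Retinoid in 0.2 mL acetone, or acetone alone for controls, was given 1 h before each TPA dose. Papillomas were counted weekly, and mean papillomas per mouse were compared with controls at 20 weeks.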

Mus musculus [6] = organism: Mus musculus; assay: Tested for relative activity in a 20-week anti-papilloma experiment in female CD-1 mice at dose 1.7 nmol; assay type: functional; how it was run: as §2
Mus musculus [7] = organism: Mus musculus; assay: Tested for relative activity in a 20-week anti-papilloma experiment in female CD-1 mice at dose 17 nmol; e-Animalsdied at 3-7 weeks; assay type: functional, organism-based; how it was run: as §2
Mus musculus [8] = organism: Mus musculus; assay: Percent decrease in average number of papillomas 0.17 at dose*-p<0.001; assay type: functional; how it was run: as §2
Mus musculus [9] = organism: Mus musculus; assay: Percent decrease in average number of papillomas 1.7 at dose*-p<0.001; assay type: functional; how it was run: as §2
[10] = target: T1, Ornithine decarboxylase (Mus musculus) (UniProt P00860); assay: TInhibition of the induction of ornithine decarboxylase in mouse epidermis by the tumor promoter 12-O-tetradecanoylphorbol-13-acetate (ODC) at dose 1.7 nmol*-p<0.001
T1 sequence (whole entry): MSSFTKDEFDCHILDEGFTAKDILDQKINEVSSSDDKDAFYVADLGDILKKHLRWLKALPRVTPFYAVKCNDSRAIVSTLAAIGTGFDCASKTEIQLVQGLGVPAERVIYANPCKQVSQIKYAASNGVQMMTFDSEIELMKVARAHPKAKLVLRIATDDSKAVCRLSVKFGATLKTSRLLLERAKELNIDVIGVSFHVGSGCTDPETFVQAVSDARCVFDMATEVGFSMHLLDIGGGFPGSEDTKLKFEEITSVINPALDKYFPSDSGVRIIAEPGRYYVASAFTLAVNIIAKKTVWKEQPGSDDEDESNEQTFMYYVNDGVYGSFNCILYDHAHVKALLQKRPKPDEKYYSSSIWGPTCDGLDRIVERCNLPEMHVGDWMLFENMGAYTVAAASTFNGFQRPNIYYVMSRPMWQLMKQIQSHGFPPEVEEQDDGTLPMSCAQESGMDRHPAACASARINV

[11] = target: T1, Ornithine decarboxylase (Mus musculus); assay: Inhibition of the induction of ornithine decarboxylase in mouse epidermis by the tumor promoter 12-O-tetradecanoylphorbol-13-acetate (ODC) at dose 17 nmol*-p<0.001
[12] = Mortality range in days at dose 20 umol/kg day; 6-8; assay type: functional, Mus musculus
How it was run: (§3)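 Adult female Swiss mice (20–25 g) had chow and water ad libitum. The retinoid was homogenized as a suspension in aqueous 8% Cremophor EL plus 10% propylene glycol. It was given ip as 10 weekday injections over 14 days. Controls received vehicle alone. Survivors were weighed on days 1, 5, 10 and 15, and dates of death were recorded. Survival was scored at days 8 and 15.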

[13] = Mortality range in days at dose 30 umol/kg day; 10-15; assay type: functional, Mus musculus; how it was run: as §3
[14] = Mortality range in days at dose 30 umol/kg day; 7-10; assay type: functional, Mus musculus; how it was run: as §3
[15] = Mortality range in days at dose 30 umol/kg day; 7-11; assay type: functional, Mus musculus; how it was run: as §3
[16] = Percent survivors at dose 1.0 umol/kg day; assay type: functional, Mus musculus; how it was run: as §3
[17] = Percent survivors at dose 10 umol/kg day; assay type: functional, Mus musculus; how it was run: as §3
[18] = Percent survivors at dose 30 umol/kg day; assay type: functional, Mus musculus; how it was run: as §3
Mus musculus [19] = organism: Mus musculus; assay: Tested for relative activity in a 20-week anti-papilloma experiment in female CD-1 mice at dose 170 nmol;d- Animals died at 1-2 weeks; assay type: functional, organism-based; how it was run: as §2
[20] = Percent survivors at dose 3.3 umol/kg day; assay type: functional, Mus musculus; how it was run: as §3
Cricetinae gen. sp. [21] = assay: Activity of compound the was expressed as ratio of active hamster tracheal organ cultures(TOC) to the total cultures at 10e-10 M concentration; 2/7; assay type: functional, Cricetulus griseus, Trachea; how it was run: as §1
Cricetinae gen. sp. [22] = assay: Molarity required to effect reversal of keratinization in 50% of the cultures; assay type: functional, Cricetulus griseus
How it was run: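 Tracheal organ cultures from vitamin A-deficient hamsters were scored for reversal of keratinization across a range of molar retinoid concentrations. The value is the concentration reversing keratinization in 50% of cultures, read from active/total culture counts.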

Cricetinae gen. sp. [23] = assay: Activity of compound the was expressed as ratio of active hamster tracheal organ cultures(TOC) to the total cultures at 10e-9 M concentration; 1/6; assay type: functional, Cricetulus griseus, Trachea; how it was run: as §1
[24] = target: T1, Ornithine decarboxylase (Mus musculus); assay: Inhibition of the induction of ornithine decarboxylase in mouse epidermis by the tumor promoter 12-O-tetradecanoylphorbol-13-acetate (ODC) at dose 17 nmol; Inhibition not significant
[25] = target: T1, Ornithine decarboxylase (Mus musculus); assay: Inhibition of the induction of ornithine decarboxylase in mouse epidermis by the tumor promoter 12-O-tetradecanoylphorbol-13-acetate (ODC) at dose 1.7 nmol; Inhibition not significant
Cricetinae gen. sp. [26] = assay: Activity of compound the was expressed as ratio of active hamster tracheal organ cultures(TOC) to the total cultures at 10e-10 M concentration; 12/14; assay type: functional, Cricetulus griseus, Trachea; how it was run: as §1
Cricetinae gen. sp. [27] = assay: Activity of compound the was expressed as ratio of active hamster tracheal organ cultures(TOC) to the total cultures at 10e-8 M concentration; 7/7; assay type: functional, Cricetulus griseus, Trachea; conditions: at 0.01 µM
Cricetinae gen. sp. [28] = assay: Activity of compound the was expressed as ratio of active hamster tracheal organ cultures(TOC) to the total cultures at 10e-9 M concentration; 7/7; assay type: functional, Cricetulus griseus, Trachea; how it was run: as §1
Mus musculus [29] = organism: Mus musculus; assay: Tested for relative activity in a 20-week anti-papilloma experiment in female CD-1 mice at dose 170 nmol; assay type: functional; how it was run: as §2
Mus musculus [30] = organism: Mus musculus; assay: Tested for relative activity in a 20-week anti-papilloma experiment in female CD-1 mice at dose 17 nmol; assay type: functional; how it was run: as §2
Mus musculus [31] = organism: Mus musculus; assay: Percent decrease in average number of papillomas 170 at dose; assay type: functional; how it was run: as §2
Mus musculus [32] = organism: Mus musculus; assay: Percent decrease in average number of papillomas 17 at dose; assay type: functional; how it was run: as §2
[33] = target: T1, Ornithine decarboxylase (Mus musculus); assay: TInhibition of the induction of ornithine decarboxylase in mouse epidermis by the tumor promoter 12-O-tetradecanoylphorbol-13-acetate (ODC) at dose 1.7 nmol
[34] = target: T1, Ornithine decarboxylase (Mus musculus); assay: Inhibition of the induction of ornithine decarboxylase in mouse epidermis by the tumor promoter 12-O-tetradecanoylphorbol-13-acetate (ODC)) at dose 17 nmol
[35] = Mortality range in days at dose 300 umol/kg day; 14-15; assay type: functional, Mus musculus; how it was run: as §3
[36] = Mortality range in days at dose 600 umol/kg day; 9-10; assay type: functional, Mus musculus; how it was run: as §3
[37] = Percent survivors at dose 100 umol/kg day; assay type: functional, Mus musculus; how it was run: as §3
[38] = Percent survivors at dose 200 umol/kg day; assay type: functional, Mus musculus; how it was run: as §3
[39] = Percent survivors at dose 300 umol/kg day; assay type: functional, Mus musculus; how it was run: as §3
[40] = Percent survivors at dose 600 umol/kg day; assay type: functional, Mus musculus; how it was run: as §3
Cricetinae gen. sp. [41] = assay: Activity of compound the was expressed as ratio of active hamster tracheal organ cultures(TOC) to the total cultures at 10e-9 M concentration; 5/19; assay type: functional, Cricetulus griseus, Trachea; how it was run: as §1

C/C(=C\c1ccc(C(=O)O)cc1)c1ccc2c(c1)C(C)(C)CCC2(C)C showed an Activity (Cricetinae gen. sp. [1]) of 6%, an Activity (Cricetinae gen. sp. [2]) of 15% and an Activity (Cricetinae gen. sp. [3]) of 15%. The ED50 (Cricetinae gen. sp. [4]) was 1e-12, the Activity (Mus musculus [5]) was 73% and the Activity (Mus musculus [6]) was 50%. For the same molecule, the Activity (Mus musculus [7]) was “inactive”, the Decrease (Mus musculus [8]) was 62.9% and the Decrease (Mus musculus [9]) was 92.3%. It also gave an inhibition [10] of 89%, an inhibition [11] of 91% and a Mortality range [12] of 8 days. The Mortality range [13] was 15 days, the Mortality range [14] was 10 days and the Mortality range [15] was 11 days. For the same molecule, the “Survivors at day 8” value [16] was 100%, the “Survivors at day 15” value [16] was 30% and the “Survivors at day 8” value [17] was 87%. For the same molecule, the “Survivors at day 15” value [17] was 0%, the “Survivors at day 8” value [18] was 50% and the “Survivors at day 15” value [18] was 0%. For the same molecule, the Activity (Mus musculus [19]) was “inactive”, the “Survivors at day 8” value [20] was 97% and the “Survivors at day 15” value [20] was 0%.

Work on CCOC(=O)c1cccc(/C=C(C)/C=C/C2=C(C)CCCC2(C)C)c1 yielded an Activity (Cricetinae gen. sp. [21]) of 2%, an ED50 (Cricetinae gen. sp. [22]) greater than 1e-08 and an Activity (Cricetinae gen. sp. [23]) of 1%. The inhibition [24] was 6% and the inhibition [25] was 13%.

For C/C(=C\c1ccc(C(=O)O)cc1)c1ccc2c(c1)C(C)(C)CCS2, the Activity (Cricetinae gen. sp. [26]) was 12%, the ED50 (Cricetinae gen. sp. [4]) was 5e-11 and the Activity (Cricetinae gen. sp. [27]) was 7%. For the same molecule, the Activity (Cricetinae gen. sp. [28]) was 100%, the Activity (Mus musculus [29]) was 38% and the Activity (Mus musculus [30]) was 53%. The Decrease (Mus musculus [31]) was 93.6%, the Decrease (Mus musculus [32]) was 93.4% and the inhibition [33] was 68%. For the same molecule, the inhibition [34] was 85%, the Mortality range [35] was 15 days and the Mortality range [36] was 10 days. For the same molecule, the “Survivors at day 8” value [37] was 100%, the “Survivors at day 15” value [37] was 100% and the “Survivors at day 8” value [38] was 100%. For the same molecule, the “Survivors at day 8” value [39] was 100%, the “Survivors at day 15” value [39] was 80% and the “Survivors at day 15” value [18] was 100%. The “Survivors at day 8” value [40] was 100% and the “Survivors at day 15” value [40] was 0%.

Work on CCOC(=O)/C=C(C)/C=C/C=C(C)/C=C/C1=CC2CCC1C2 (stereo unspecified) yielded an ED50 (Cricetinae gen. sp. [4]) greater than 1e-09 and an Activity (Cricetinae gen. sp. [41]) of 26%.
